Measurements as given in ChEMBL document CHEMBL3124904, “Second-generation derivatives of the eukaryotic translation initiation inhibitor pateamine A targeting eIF4A as potential anticancer agents” (Bioorg Med Chem, 2014).
Calls of active or inactive are those of the source. No cut-off for these calls is given here.

How the values were obtained:
[1] = Selectivity ratio of IC50 for MEF to IC50 for human Jurkat T cells; format: cell-based; conditions: mouse (MEF) and human (Jurkat T cells), read-out: Ratio IC50
[2] = Selectivity ratio of IC50 for MEF to IC50 for human SK-MEL-2 cells; format: cell-based; conditions: mouse (MEF) and human (SK-MEL-2 cells), MEF and SK-MEL-2 cells; read-out: Ratio IC50
[3] = Selectivity ratio of IC50 for MEF to IC50 for human HeLa cells; format: cell-based; conditions: mouse (MEF) and human (HeLa cells), read-out: Ratio IC50
[4] = Dissociation constant, pKa of the compound; format: physicochemical
[5] = organism: Oryctolagus cuniculus; assay: Inhibition of cap-independent HCV-IRES-induced translation in rabbit reticulocyte lysate at 500 nM after 1.5 hrs by luciferase reporter gene assay; format: functional
Summary of the method: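 Capped bicistronic reporter mRNA: cap-dependent firefly luciferase first cistron, HCV IRES-driven Renilla second cistron. Transcribed in vitro with SP6 from the BamHI-linearised plasmid. 200 ng RNA translated in rabbit reticulocyte lysate with 70 mM KCl, 2 mM DTT, RNasin and compound in DMSO (5% v/v final), 30 °C for 1.5 h. Dual luciferase readout. Duplicates, 4 independent assays, mean IC50 by curve fit.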

[6] = Antiproliferative activity against BAEC assessed as DNA synthesis level after 24 hrs by thymidine incorporation assay; conditions: Bos taurus
Summary of the method: (§1)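 Cells kept at 37 °C, 5% CO2 with penicillin-streptomycin and 10% FBS. Adherent lines seeded at 2000 cells/well and left to recover overnight; Jurkat seeded at 5000 cells/well with no recovery period. Compound added in DMSO (0.1% final, vehicle-only control) at 0.001–100 nM over 10 wells. DNA synthesis read out after 24 h. Mean IC50 from at least 3 independent assays.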

[7] = Antiproliferative activity against human Jurkat T cells assessed as DNA synthesis level after 24 hrs by thymidine incorporation assay; format: functional, cell-based; summary of the method: as §1
[8] = target: T1, DNA polymerase alpha catalytic subunit (Homo sapiens, UniProt P09884); assay: Inhibition of DNA polymerase-alpha (unknown origin) assessed as incorporation of Br(d)UTP by colorimetric analysis
T1 sequence (P09884 whole entry): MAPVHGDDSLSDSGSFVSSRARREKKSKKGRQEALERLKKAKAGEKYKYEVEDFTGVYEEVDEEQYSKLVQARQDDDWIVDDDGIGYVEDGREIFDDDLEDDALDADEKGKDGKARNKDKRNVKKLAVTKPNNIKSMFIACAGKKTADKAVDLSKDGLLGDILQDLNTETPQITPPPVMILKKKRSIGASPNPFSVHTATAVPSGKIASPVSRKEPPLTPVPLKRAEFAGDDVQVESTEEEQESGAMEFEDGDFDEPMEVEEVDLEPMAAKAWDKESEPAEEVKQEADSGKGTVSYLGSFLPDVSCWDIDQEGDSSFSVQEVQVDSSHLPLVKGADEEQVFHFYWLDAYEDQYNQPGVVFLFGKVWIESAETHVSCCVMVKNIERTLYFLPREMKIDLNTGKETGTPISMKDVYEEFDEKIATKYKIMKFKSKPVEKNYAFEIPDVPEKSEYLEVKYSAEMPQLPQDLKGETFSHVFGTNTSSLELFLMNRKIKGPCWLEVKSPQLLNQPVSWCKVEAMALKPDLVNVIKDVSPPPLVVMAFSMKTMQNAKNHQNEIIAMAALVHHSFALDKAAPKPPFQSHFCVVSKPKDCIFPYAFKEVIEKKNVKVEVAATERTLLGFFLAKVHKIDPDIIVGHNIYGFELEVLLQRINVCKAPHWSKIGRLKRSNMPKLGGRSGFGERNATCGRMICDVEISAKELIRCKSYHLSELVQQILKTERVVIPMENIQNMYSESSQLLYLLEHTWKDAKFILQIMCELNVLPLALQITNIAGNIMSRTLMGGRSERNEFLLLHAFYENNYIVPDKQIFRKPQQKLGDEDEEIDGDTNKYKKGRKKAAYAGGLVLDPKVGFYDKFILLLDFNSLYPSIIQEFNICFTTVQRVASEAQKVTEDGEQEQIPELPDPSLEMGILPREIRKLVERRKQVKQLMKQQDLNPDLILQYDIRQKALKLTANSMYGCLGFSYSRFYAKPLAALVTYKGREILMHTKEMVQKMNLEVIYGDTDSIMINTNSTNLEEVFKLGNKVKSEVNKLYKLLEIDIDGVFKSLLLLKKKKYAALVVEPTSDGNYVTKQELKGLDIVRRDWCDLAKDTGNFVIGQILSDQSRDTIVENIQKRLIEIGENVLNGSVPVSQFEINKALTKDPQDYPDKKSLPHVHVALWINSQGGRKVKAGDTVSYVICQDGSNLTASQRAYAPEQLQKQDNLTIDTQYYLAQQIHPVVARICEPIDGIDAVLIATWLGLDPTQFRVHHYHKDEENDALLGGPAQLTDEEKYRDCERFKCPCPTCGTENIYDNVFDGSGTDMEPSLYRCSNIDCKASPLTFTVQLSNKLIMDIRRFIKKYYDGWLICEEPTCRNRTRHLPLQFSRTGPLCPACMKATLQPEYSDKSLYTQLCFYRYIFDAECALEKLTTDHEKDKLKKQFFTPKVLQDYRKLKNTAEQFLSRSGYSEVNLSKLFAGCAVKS

Which selectivity ratio [1] does the source give for `CC(/C=C/C(C)=C/[C@@H]1Cc2nc(cs2)CCCCC(=O)O[C@@H](C)C/C(C)=C/C=C\C(=O)O1)=C\CN(C)C` here?
Its selectivity ratio is 5.

And the selectivity ratio [2]?
Its selectivity ratio is 5.

What about the selectivity ratio [3] of the same compound?
Its selectivity ratio is 5.

What about the pKa [4] of the same compound?
The pKa was 11.

And the inhibition [5]?
The inhibition was “inactive”.

And the IC50 [6]?
Its IC50 is 1.97 nM.

And the IC50 [7]?
Its IC50 is 3 nM.

What about the IC50 [8] of the same compound?
The IC50 was 3000 nM.
